Laboratory results: ChEMBL document CHEMBL1128379, “Synthesis, characterization, and antimalarial activity of the glucuronides of the hydroxylated metabolites of arteether” (J Med Chem, 1995)
Converted amounts (≈) assume the structure as drawn. One block for each compound: values may come before it.

What was measured:
[1] = Partition coefficient (logP); type: physicochemical; conditions: octanol/water
Procedure, shortened: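 log P estimated from C-18 HPLC retention index. Retention times taken on thermospray LC/MS, isocratic 50% (v/v) methanol in water with 0.1 M ammonium acetate at 1 mL/min, positive ion, filament on, vaporizer tip 7 °C below take-off temperature, block 184 °C.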

Plasmodium falciparum = experiment: In vitro antimalarial activity against Plasmodium falciparum FCR3; type: functional, organism-based
Procedure, shortened: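 P. falciparum FCR-3 kept in candle jars in RPMI 1640 with 10% human serum, sorbitol-synchronized for at least three cycles. Serially diluted compounds plus ring-stage parasitized cells (0.5-1% parasitemia, 5-10% hematocrit), 37 °C for 24 h, then 2 μCi [3H]hypoxanthine added and incubated 24 h more. Cells harvested, scintillation counted, drug-free parasitized controls run alongside.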

SMILES: CCO[C@H]1O[C@@H]2O[C@@]3(C)C[C@H](O)[C@H]4[C@H](C)CC[C@@H]([C@H]1C)[C@@]24OO3
logP ([1]; read-out: logP): 2.7

SMILES: CCO[C@H]1O[C@@H]2O[C@@]3(C)CC[C@H]4[C@H](CO)CC[C@@H]([C@H]1C)[C@@]24OO3
logP ([1]; read-out: logP): 2.08

logP [1]: 2.45
IC50 (Plasmodium falciparum): 0.0107 µg/mL (≈ 0.0376 µM)
SMILES: C[C@H]1[C@@H](O)O[C@@H]2O[C@@]3(C)CC[C@H]4[C@H](C)CC[C@@H]1[C@@]24OO3 [ARTENIMOL]

SMILES: CCO[C@H]1O[C@@H]2O[C@@]3(C)CC[C@H]4[C@H](C)[C@H](O)C[C@@H]([C@H]1C)[C@@]24OO3
logP ([1]; read-out: logP): 2.14

SMILES: CCO[C@H]1O[C@@H]2O[C@@]3(C)CC[C@H]4[C@H](C)[C@@H](O[C@H]5O[C@@H](C(=O)O)[C@H](O)[C@@H](O)[C@@H]5O)C[C@@H]([C@H]1C)[C@@]24OO3
logP ([1]; read-out: logP): 0.61
IC50 (Plasmodium falciparum): 0.0893 µg/mL (≈ 0.177 µM)

SMILES: CCO[C@H]1O[C@@H]2O[C@@]3(C)CC[C@H]4[C@H](CO[C@H]5O[C@@H](C(=O)O)[C@H](O)[C@@H](O)[C@@H]5O)CC[C@@H]([C@H]1C)[C@@]24OO3
logP ([1]; read-out: logP): 1.05
IC50 (Plasmodium falciparum): 6 µg/mL (≈ 11.9 µM)

SMILES: C[C@H]1[C@@H](O[C@@H]2O[C@H](C(=O)O)C(O)[C@H](O)C2O)O[C@@H]2O[C@H]3CC[C@H]4[C@H](C)CC[C@@H]1[C@@]24OO3 (stereo partly drawn)
logP ([1]; read-out: logP): 1.8
IC50 (Plasmodium falciparum): 0.255 µg/mL (≈ 0.571 µM)

SMILES: CCO[C@H]1O[C@@H]2O[C@@]3(C)CC[C@H]4[C@H](C)CC[C@@H]([C@H]1C)[C@@]24OO3 [ARTEMOTIL]
logP ([1]; read-out: logP): 3.89
IC50 (Plasmodium falciparum): 0.0013 µg/mL (≈ 0.00416 µM)

SMILES: C[C@H]1[C@H](O[C@@H]2O[C@H](C(=O)O)C(O)[C@H](O)C2O)O[C@@H]2O[C@H]3CC[C@H]4[C@H](C)CC[C@@H]1[C@@]24OO3 (stereo partly drawn)
logP ([1]; read-out: logP): 1.08
IC50 (Plasmodium falciparum): 6 µg/mL (≈ 13.4 µM)

SMILES: CCO[C@H]1O[C@@H]2O[C@@]3(C)CC[C@H]4[C@H](C)[C@H](O[C@H]5O[C@@H](C(=O)O)[C@H](O)[C@@H](O)[C@@H]5O)C[C@@H]([C@H]1C)[C@@]24OO3
logP ([1]; read-out: logP): 0.93
IC50 (Plasmodium falciparum): 6.56 µg/mL (≈ 13 µM)

SMILES: CCO[C@H]1O[C@@H]2O[C@@]3(C)CC[C@H]4[C@H](C)[C@@H](O)C[C@@H]([C@H]1C)[C@@]24OO3
logP ([1]; read-out: logP): 1.93
